Laboratory results from PubChem BioAssay AID492951 (Molecular Libraries Program, Specialized Chemistry Center, …, 2010).
Active and inactive are the calls of the source.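 Rule for the calls: active = inhibition above 10%; inactive = the rest.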

Molecular target: Hexokinase-4 (Homo sapiens) (UniProt P35557)
Test: human glucokinase inhibition, counter-screen for TbHK1 inhibitor project, biochemical, recombinant hGlck (AID 492951)
Details: G6PDH-coupled NADH absorbance 340 nm, at 10 µM
Outline: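 Test system: recombinant human glucokinase, G6PDH-coupled; Medium: pH 7.9 TEA buffer, MgCl2, NAD+; Also added: 20 mM glucose as reaction starter, plus 1 mM ATP; Compound dosing: single final test compound dose of 10 µM; Schedule: 10 min preincubation at room temperature; Measured by: NADH formation by absorbance at 340 nm; Repeats: triplicate.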

Chain of Hexokinase-4 (Homo sapiens) (P35557 whole entry, looked up): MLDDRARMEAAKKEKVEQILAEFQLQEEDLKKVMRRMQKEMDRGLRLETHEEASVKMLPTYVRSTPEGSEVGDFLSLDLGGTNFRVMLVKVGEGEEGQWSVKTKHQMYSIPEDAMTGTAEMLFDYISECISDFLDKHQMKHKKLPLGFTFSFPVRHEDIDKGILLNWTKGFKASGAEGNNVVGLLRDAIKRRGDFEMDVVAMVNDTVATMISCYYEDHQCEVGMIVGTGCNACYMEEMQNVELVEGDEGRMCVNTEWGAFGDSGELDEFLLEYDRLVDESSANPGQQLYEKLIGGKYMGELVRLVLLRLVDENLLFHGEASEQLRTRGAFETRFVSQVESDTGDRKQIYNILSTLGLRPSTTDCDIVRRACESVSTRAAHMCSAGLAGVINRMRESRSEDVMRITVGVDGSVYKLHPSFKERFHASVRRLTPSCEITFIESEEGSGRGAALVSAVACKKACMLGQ

O=c1ccsn1-c1ccccc1
outcome: inactive

O=C1CCN(C(=O)Nc2cc(Cl)ccc2C(=O)O)CC1
outcome: inactive
